In ChEMBL document CHEMBL1142307, “Design, synthesis, and radiosensitizing activities of sugar-hybrid hypoxic cell radiosensitizers” (Bioorg Med Chem, 2008):

How the values were obtained:
[1] = Partition coefficient by Shake flask method; format: physicochemical; details: octanol/water
How it was run: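 1 mg compound dissolved in 0.1 M phosphate buffer pH 7.40 as stock; absorbance read at 325 nm before partitioning. 3 mL stock stirred vigorously with phosphate buffer-saturated n-octanol (20–300 mL) at room temperature for 2 h. Aqueous phase absorbance at 325 nm measured after phase separation; P_oct calculated from pre/post absorbance.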

[2] = Radiosensitizing activity at hypoxic mouse EMT6/KU cells assessed as enhancement ratio relative to etanidazole; format: functional

Row | SMILES | P (partition coefficient) [1] | Ratio [2]
1 | CN(CCO[C@H]1O[C@H](CO)[C@@H](O)[C@H](O)[C@@H]1O)C(=O)Cn1ccnc1[N+](=O)[O-] | < 0.01 | 1.41
2 | CC(=O)OC[C@H]1O[C@H](OCCN(C)C(=O)Cn2ccnc2[N+](=O)[O-])[C@@H](OC(C)=O)[C@@H](OC(C)=O)[C@@H]1OC(C)=O | 0.0697 | 1.88
3 | CC(=O)N[C@H]1[C@H](OCCN(C)C(=O)Cn2ccnc2[N+](=O)[O-])O[C@H](COC(C)=O)[C@H](OC(C)=O)[C@@H]1OC(C)=O | 0.051 | 1.47
4 | CN(CCO)C(=O)Cn1ccnc1[N+](=O)[O-] | 0.056 | 1.75

The next lines start with results.

Row | P (partition coefficient) [1] | SMILES | Ratio [2]
5 | < 0.01 | CN(CCO[C@@H]1O[C@H](CO)[C@@H](O)[C@H](O)[C@H]1O)C(=O)Cn1ccnc1[N+](=O)[O-] | 1.33
6 | < 0.01 | CC(=O)N[C@H]1[C@H](OCCN(C)C(=O)Cn2ccnc2[N+](=O)[O-])O[C@H](CO)[C@H](O)[C@@H]1O | 1.43
7 | 0.0355 | CC(=O)OC[C@H]1O[C@@H](OCCN(C)C(=O)Cn2ccnc2[N+](=O)[O-])[C@H](OC(C)=O)[C@@H](OC(C)=O)[C@H]1OC(C)=O | 1.63
8 | < 0.01 | CN(CCO[C@@H]1O[C@H](CO)[C@H](O)[C@H](O)[C@H]1O)C(=O)Cn1ccnc1[N+](=O)[O-] | 1.4
9 | 0.105 | CC(=O)OC[C@H]1O[C@@H](OCCN(C)C(=O)Cn2ccnc2[N+](=O)[O-])[C@H](OC(C)=O)[C@@H](OC(C)=O)[C@@H]1OC(C)=O | 2.3
